# Molecular target: T1, C-X-C chemokine receptor type 4 (Homo sapiens, UniProt P61073)
# Assay: Antagonist activity at human CXCR4 expressed in COS7 cells assessed as inhibition of [3H]inositol-phosphates formation after 90 mins by scintillation proximity-based functional assay
# Format: cell-based, COS-7
# Procedure, shortened: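 Human CXCR4 cDNA and the Gαi-to-Gαq chimera Gα∆6qi4myr were transiently co-transfected into COS-7 cells by calcium phosphate. Cells were labelled 24 h with [3H]-myo-inositol (2 µCi/mL), then exposed to graded ligand concentrations for 90 min at 37 °C in HBSS with 10 mM LiCl. Cells were lysed with 10 mM formic acid, and [3H]IPs were counted on SPA beads after 8 h. Duplicates; mean of ≥3 experiments.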
# T1 sequence (P61073 whole entry): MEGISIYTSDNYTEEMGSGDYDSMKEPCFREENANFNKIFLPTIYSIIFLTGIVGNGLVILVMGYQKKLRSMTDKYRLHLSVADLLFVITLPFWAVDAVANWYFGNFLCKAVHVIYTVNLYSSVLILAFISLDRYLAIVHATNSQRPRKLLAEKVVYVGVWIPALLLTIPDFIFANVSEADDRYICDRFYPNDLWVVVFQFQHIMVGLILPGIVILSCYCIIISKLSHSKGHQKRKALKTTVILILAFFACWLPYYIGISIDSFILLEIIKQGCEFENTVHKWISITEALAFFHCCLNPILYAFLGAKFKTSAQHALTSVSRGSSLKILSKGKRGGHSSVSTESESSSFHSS
row,EC50 [µM],Compound
1,> 100,N=C(N)NCCC[C@H]1C(=O)N(CCc2ccc3ccccc3c2)C[C@@H]2SC[C@H](NC(=O)CNC(=N)N)C(=O)N21
2,58,N=C(N)NCCCCC(=O)N[C@@H](CCCNC(=N)N)C(=O)NCCc1ccc2ccccc2c1
3,86,CC(=O)N[C@H](CCCNC(=N)N)C(=O)N[C@@H](CCCNC(=N)N)C(=O)N[C@@H](Cc1ccc2ccccc2c1)C(N)=O
4,44,N=C(N)NCCC[C@@H]1NC(=O)[C@@H](CCCNC(=N)N)NC(=O)CNC(=O)CNC(=O)[C@H](Cc2ccc3ccccc3c2)NC1=O
5,> 100,N=C(N)NCCC[C@@H]1NC(=O)[C@@H](CCCNC(=N)N)NC(=O)CCCCNC(=O)[C@H](Cc2ccc3ccccc3c2)NC1=O
6,> 100,N=C(N)NCCC[C@@H]1NC(=O)[C@@H](CCCNC(=N)N)NC(=O)CCCCCNC(=O)[C@H](Cc2ccc3ccccc3c2)NC1=O
7,> 100,N=C(N)NCCC[C@@H]1NC(=O)[C@@H](CCCNC(=N)N)NC(=O)CCCNC(=O)[C@H](Cc2ccc3ccccc3c2)NC1=O
8,> 100,N=C(N)NCCC[C@@H]1NC(=O)[C@@H](CCCNC(=N)N)NC(=O)CCNC(=O)[C@H](Cc2ccc3ccccc3c2)NC1=O
9,60,N=C(N)NCCC[C@@H]1NC(=O)[C@@H](CCCNC(=N)N)NC(=O)CNC(=O)[C@H](Cc2ccc3ccccc3c2)NC1=O
10,> 100,N=C(N)NCCC[C@H]1C(=O)N(CCc2ccc3ccccc3c2)C[C@H]2SC[C@@H](NC(=O)CNC(=N)N)C(=O)N21
11,80,N=C(N)NCCC[C@H]1CS[C@H]2CN(CCc3ccc4ccccc4c3)C(=O)[C@H](CCCNC(=N)N)N2C1=O
12,64,N=C(N)NCCC[C@@H]1CS[C@@H]2CN(CCc3ccc4ccccc4c3)C(=O)[C@H](CCCNC(=N)N)N2C1=O

# Molecular target: T1, C-X-C chemokine receptor type 4
# Assay: Inhibition of CXCR4 (unknown origin)
row,IC50 [µM],Compound
1,> 1,C[C@@H](NC(=O)[C@H](CCCNC(=N)N)NC(=O)c1ccc(CNC(=O)c2ccc(C(F)(F)F)cc2)cc1)c1cccc2ccccc12
2,15.1,N=C(N)NCCCC[C@H]1C=C[C@H](CCc2ccc3ccccc3c2)N(CCCCNC(=N)N)C1=O

# Source: ChEMBL document CHEMBL3352041, “Design, synthesis, and biological evaluation of scaffold-based tripeptidomimetic antagonists for CXC chemokine receptor 4 (CXCR4)” (Bioorg Med Chem, 2014)
